# Source: ChEMBL document CHEMBL1123589, “Phenylpiperazine-based radiopharmaceuticals for brain imaging. 3. Synthesis and evaluation of radioiodinated 1-alkyl-4-phenylpiperazines” (J Med Chem, 1987)
# Assays:
# Conditions in all cases: in vivo
# [1] = test system: Rattus norvegicus; assay: The biodistribution of the [125I]-labeled compound in rats after intravenous injection was evaluated in kidney at 1.00 hrs; value ranges from 0.35-0.42 (ID.kg/g); assay type: ADME, organism-based
# Procedure, shortened: (§1)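 Male Sprague-Dawley rats (250–300 g), under ether anesthesia, given 10–15 μCi of the NCA ¹²⁵I-labeled agent iv in 0.1 mL saline. Groups of N = 3 were killed at 0.25, 1 or 4 h. Blood and tissues were removed, weighed and counted in a γ-well scintillation counter. Values are mean % ID·kg/g (range).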
# [2] = test system: Rattus norvegicus; assay: The biodistribution of the [125I]-labeled compound in rats after intravenous injection was evaluated in brain at 0.25 hrs; value ranges from 0.10-0.16 (ID.kg/g); assay type: ADME, organism-based
# Procedure, shortened: (§2)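 Male Sprague-Dawley rats (250–300 g) under ether anesthesia were given an iv injection of no-carrier-added 125I-labelled agent (10–15 μCi in 0.1 mL saline). The agent was iodinated with chloramine-T in acetate buffer and purified by C-18 HPLC. Groups of N = 3 were killed at 0.25, 1 and 4 h. Blood and tissues were weighed and γ-counted. Values are % ID·kg/g, mean (range).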
# [3] = test system: Rattus norvegicus; assay: The biodistribution of the [125I]-labeled compound in rats after intravenous injection was evaluated in muscle at 0.25 hrs (ID.kg/g); assay type: ADME, organism-based, Muscle tissue
# Procedure, shortened: (§3)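 Male Sprague-Dawley rats (250–300 g) under ether anesthesia given iv 0.1 mL saline containing 10–15 μCi of NCA ¹²⁵I-labeled agent (chloramine-T iodination, HPLC-purified). Groups of 3 killed at 0.25, 1 and 4 h. Blood and tissues excised, weighed and γ-counted. Values are mean (range) of % injected dose × body mass (kg) per gram of tissue.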
# [4] = test system: Rattus norvegicus; assay: The biodistribution of the [125I]-labeled compound in rats after intravenous injection was evaluated in blood at 0.25 hrs (ID.kg/g); assay type: ADME, organism-based; procedure, shortened: as §2
# [5] = test system: Rattus norvegicus; assay: The biodistribution of the [125I]-labeled compound in rats after intravenous injection was evaluated in muscle at 4.00 hrs (ID.kg/g); assay type: ADME, organism-based, Muscle tissue; procedure, shortened: as §3
# [6] = test system: Rattus norvegicus; assay: The biodistribution of the [125I]-labeled compound in rats after intravenous injection was evaluated in liver at 4.00 hrs (ID.kg/g); assay type: ADME, organism-based; procedure, shortened: as §1
# [7] = test system: Rattus norvegicus; assay: The biodistribution of the [125I]-labeled compound in rats after intravenous injection was evaluated in liver at 0.25 hr; value ranges from; value ranges from 0.45-0.60 (ID.kg/g); assay type: ADME, organism-based; procedure, shortened: as §1
# [8] = test system: Rattus norvegicus; assay: The biodistribution of the [125I]-labeled compound in rats after intravenous injection was evaluated in kidney at 0.25 hr; value ranges from 0.35-0.39 (ID.kg/g); assay type: ADME, organism-based; procedure, shortened: as §1
# [9] = test system: Rattus norvegicus; assay: The biodistribution of the [125I]-labeled compound in rats after intravenous injection was evaluated in brain at 1.00 hrs; value ranges from 0.08-0.10 (ID.kg/g); assay type: ADME, organism-based; procedure, shortened: as §2
# [10] = test system: Rattus norvegicus; assay: The biodistribution of the [125I]-labeled compound in rats after intravenous injection was evaluated in thyroid at 4.00 hrs; value ranges from 2.64-2.80 (ID.kg/g); assay type: ADME, organism-based, Thyroid gland; procedure, shortened: as §3
# [11] = test system: Rattus norvegicus; assay: The biodistribution of the [125I]-labeled compound in rats after intravenous injection was evaluated in adrenal at 1.00 hrs; value ranges from 0.78-1.46 (ID.kg/g); assay type: ADME, organism-based; procedure, shortened: as §2
# [12] = test system: Rattus norvegicus; assay: The biodistribution of the [125I]-labeled compound in rats after intravenous injection was evaluated in heart at 1.00 hrs; value ranges from 0.14-0.18 (ID.kg/g); assay type: ADME, organism-based; procedure, shortened: as §1
# [13] = test system: Rattus norvegicus; assay: The biodistribution of the [125I]-labeled compound in rats after intravenous injection was evaluated in kidney at 4.00 hrs; value ranges from. 28-0.30(ID.kg/g); assay type: ADME, organism-based; procedure, shortened: as §1
# [14] = test system: Rattus norvegicus; assay: The biodistribution of the [125I]-labeled compound in rats after intravenous injection was evaluated in lung at 1.00 hrs; value ranges from 0.65-0.85 (ID.kg/g); assay type: ADME, organism-based; procedure, shortened: as §1
# [15] = test system: Rattus norvegicus; assay: The biodistribution of the [125I]-labeled compound in rats after intravenous injection was evaluated in fat at 4.00 hrs; value ranges from 0.02-0.04 (ID.kg/g); assay type: ADME, organism-based, Adipose tissue; procedure, shortened: as §2
# [16] = test system: Rattus norvegicus; assay: The biodistribution of the [125I]-labeled compound in rats after intravenous injection was evaluated in lung at 0.25 hrs; value ranges from 1.0-1.14 (ID.kg/g); assay type: ADME, organism-based; procedure, shortened: as §1
# [17] = test system: Rattus norvegicus; assay: The biodistribution of the [125I]-labeled compound in rats after intravenous injection was evaluated in fat at 0.25 hr (ID. kg/g); assay type: ADME, organism-based, Adipose tissue; procedure, shortened: as §2
# [18] = test system: Rattus norvegicus; assay: The biodistribution of the [125I]-labeled compound in rats after intravenous injection was evaluated in heart at 0.25 hrs (ID.kg/g); assay type: ADME, organism-based; procedure, shortened: as §2
# [19] = test system: Rattus norvegicus; assay: The biodistribution of the [125I]-labeled compound in rats after intravenous injection was evaluated in liver at 1.00 hr 0.46-0.90 (ID.kg/g); assay type: ADME, organism-based; procedure, shortened: as §1
# [20] = test system: Rattus norvegicus; assay: The biodistribution of the [125I]-labeled compound in rats after intravenous injection was evaluated in adrenal at 4.00 hrs; value ranges from 1.09-1.22 (ID.kg/g); assay type: ADME, organism-based; procedure, shortened: as §2
# [21] = test system: Rattus norvegicus; assay: The biodistribution of the [125I]-labeled compound in rats after intravenous injection was evaluated in muscle at 1.00 hrs (ID.kg/g); assay type: ADME, organism-based, Muscle tissue; procedure, shortened: as §3
# [22] = test system: Rattus norvegicus; assay: The biodistribution of the [125I]-labeled compound in rats after intravenous injection was evaluated in blood at 4.00 hrs (ID.kg/g); assay type: ADME, organism-based; procedure, shortened: as §2
# [23] = test system: Rattus norvegicus; assay: The biodistribution of the [125I]-labeled compound in rats after intravenous injection was evaluated in heart at 4.00 hrs; value ranges from 0.11-0.13 (ID.kg/g); assay type: ADME, organism-based; procedure, shortened: as §1
# [24] = test system: Rattus norvegicus; assay: The biodistribution of the [125I]-labeled compound in rats after intravenous injection was evaluated in lung at 4.00 hrs; value ranges from 0.53-0.59 (ID.kg/g); assay type: ADME, organism-based; procedure, shortened: as §3
# [25] = test system: Rattus norvegicus; assay: The biodistribution of the [125I]-labeled compound in rats after intravenous injection was evaluated in brain at 4.00 hrs (ID.kg/g); assay type: ADME, organism-based; procedure, shortened: as §2
# [26] = test system: Rattus norvegicus; assay: The biodistribution of the [125I]-labeled compound in rats after intravenous injection was evaluated in fat at 1.00 hrs (ID.kg/g); assay type: ADME, organism-based, Adipose tissue; procedure, shortened: as §2
# [27] = test system: Rattus norvegicus; assay: The biodistribution of the [125I]-labeled compound in rats after intravenous injection was evaluated in thyroid at 0.25 hrs; value ranges from 1.44-2.04 (ID.kg/g); assay type: ADME, organism-based, Thyroid gland; procedure, shortened: as §3
# [28] = test system: Rattus norvegicus; assay: The biodistribution of the [125I]-labeled compound in rats after intravenous injection was evaluated in blood at 1.00 hrs (ID.kg/g); assay type: ADME, organism-based; procedure, shortened: as §2
# [29] = test system: Rattus norvegicus; assay: The biodistribution of the [125I]-labeled compound in rats after intravenous injection was evaluated in thyroid at 1.00 hrs; value ranges from 1.41-1.72 (ID.kg/g); assay type: ADME, organism-based, Thyroid gland; procedure, shortened: as §3
# [30] = test system: Rattus norvegicus; assay: The biodistribution of the [125I]-labeled compound in rats after intravenous injection was evaluated in adrenal at 0.25 hrs; value ranges from 0.84-0.91 (ID.kg/g); assay type: ADME, organism-based; procedure, shortened: as §2
compound,measurement,setting,value
CCCCCCN1CCN(c2ccc(I)cc2)CC1,Biodistribution,[1],0.42%
same,Biodistribution,[2],0.16%
same,Biodistribution,[3],0.03 % ID·kg/g
same,Biodistribution,[4],0.01 % ID·kg/g
same,Biodistribution,[5],0.02 %ID·kg/g
same,Biodistribution,[6],0.78%
same,Biodistribution,[7],0.6%
same,Biodistribution,[8],0.39%
same,Biodistribution,[9],0.1%
same,Biodistribution,[10],2.8%
same,Biodistribution,[11],1.46%
same,Biodistribution,[12],0.18%
same,Biodistribution,[13],0.3%
same,Biodistribution,[14],0.85%
same,Biodistribution,[15],0.04%
same,Biodistribution,[16],1.14%
same,Biodistribution,[17],0.01 % ID·kg/g
same,Biodistribution,[18],0.24%
same,Biodistribution,[19],0.9%
same,Biodistribution,[20],1.22%
same,Biodistribution,[21],0.02 %ID·kg/g
same,Biodistribution,[22],0.01 % ID·kg/g
same,Biodistribution,[23],0.13%
same,Biodistribution,[24],0.59%
same,Biodistribution,[25],0.09%
same,Biodistribution,[26],0.02 % ID·kg/g
same,Biodistribution,[27],2.04%
same,Biodistribution,[28],0.01 % ID·kg/g
same,Biodistribution,[29],1.72%
same,Biodistribution,[30],0.91%
